# An excerpt weighted towards active compounds, which were near 2.2% of everything screened.
# HNF4A DNA FP: change in binding of human HNF4 alpha to DNA; P41235; HNF4a-FITC DNA binding, fluorescence polarization, 1 h; activity change, % at 10 µM; 360,000 compounds, 0.3% hits; AID 1224865; in the data active = activity change above about 30%, passing the limit was not always enough
# Target sequence (P41235 whole entry, looked up): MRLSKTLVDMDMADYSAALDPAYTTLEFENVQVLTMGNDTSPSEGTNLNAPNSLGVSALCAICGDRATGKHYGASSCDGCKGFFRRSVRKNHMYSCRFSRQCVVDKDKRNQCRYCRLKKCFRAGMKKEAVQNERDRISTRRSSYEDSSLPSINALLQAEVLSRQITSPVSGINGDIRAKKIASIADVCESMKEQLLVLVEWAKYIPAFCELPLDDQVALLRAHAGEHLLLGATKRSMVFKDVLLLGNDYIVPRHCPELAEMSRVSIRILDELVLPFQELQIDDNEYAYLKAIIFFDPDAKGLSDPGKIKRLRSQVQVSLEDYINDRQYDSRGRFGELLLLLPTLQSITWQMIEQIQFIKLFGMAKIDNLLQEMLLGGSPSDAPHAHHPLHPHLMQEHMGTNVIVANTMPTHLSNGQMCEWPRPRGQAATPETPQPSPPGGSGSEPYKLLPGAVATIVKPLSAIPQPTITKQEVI
# Myeloid diff MLP: myeloid differentiation induction; ER-HoxA9 myeloid progenitors, lysozyme-GFP differentiation, flow cytometry; calls only at 10 µM; 360,000 compounds, 1% hits;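 active = normalized GFP-positive differentiation at or above the plate's own cutoff, the solvent-only control mean plus 3 SD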;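 note: cells exposed to compound for four days before flow analysis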
# CSN inh: blocks human CSN-mediated cullin deneddylation | 360,000 compounds, 0.38% hits | Purified CSN, SCF-Nedd8-OG deneddylation, fluorescence polarization | inhibition, % at 12.5 µM | AID 651999 | Q92905;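 active = pattern-corrected inhibition above about 35%, with an unprinted fluorescence ratio check between 0.5 and 1.5, limit read from the data, passing the limit was not always enough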;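 note: 0% = enzyme with substrate and 100% = substrate without enzyme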
#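 Assay system: Purified human Csn5 enzyme expressed in HEK293T cells | Amount: Enzyme 0.24 nM | Measured by: Fluorescence polarization readout | Medium: Tris/NaCl/DTT buffer, pH 7.5 | Compound dosing: One concentration, 12.5 µM, 0.25% DMSO | Times: 90 min incubation of compound, enzyme and substrate at room temperature | Control set: no-enzyme wells high, enzyme-with-substrate wells low | Read-out: % inhibition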
# Granule exo inh: blocks lytic granule exocytosis. TALL-104 LAMP-1 surface exposure, flow cytometry; cells stimulated with thapsigargin and PMA. inhibition, % at 10 µM. 360,000 compounds, 0.66% hits. AID 651702;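 active = inhibition above about 55%, limit read from the data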
# Myeloid diff CP1: myeloid differentiation induction. shares compounds with Myeloid diff MLP. ER-HoxA9 myeloid progenitors, GFP/Mac1 double-positive flow. calls only. 2,300 compounds, 2% hits. AID 651706;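 active = share of green or green-and-red cells above 9 and 9% in run 1 or 4 and 3% in run 2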
# GFP autofluor: compound fluorescence in myeloid differentiation counter-screen; shares compounds with Myeloid diff MLP; ER-HoxA9 myeloid progenitors, no estrogen, GFP autofluorescence flow cytometry; vehicle wells 0%, positive control 100%; fluorescence response, % (concentration not given with the values); 2,300 compounds, 7.4% hits;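 active = over 5% cells positive for green fluorescent reporter, or over 2% positive for both it and APC stain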;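 note: range taken on the double positive population between DMSO and positive control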
# Numbers without * were called inactive; i = inactive; ? = inconclusive; nt = not tested or not shown; + = active, no number.
SMILES,HNF4A DNA FP,Myeloid diff MLP,CSN inh,Granule exo inh,Myeloid diff CP1,GFP autofluor
COc1ccccc1Cc1c(-c2cccc(Cl)c2)nc2ccc(Br)cn12,34.6,+,14.7,-0.5,i,41.0*
COc1ccc([C@H]2CC(=O)C=C(/C=C/c3ccc(C(F)(F)F)cc3)C2)cc1,-1.9,i,-2.1,-1.1,nt,nt
CC(C)CNC(=O)c1ccccc1-c1ccccc1C(=O)O,10.5,i,6.8,4.2,i,0.7
O=c1cc(N2CCN(c3ccccc3Cl)CC2)[nH]c(=O)n1Cc1ccc(F)cc1,2.9,?,2.8,1.7,nt,nt
Cc1cccc(NC(=O)C(=O)NCCc2c[nH]c3ccccc23)c1C,-1.1,i,-0.8,-0.9,i,0.4
COc1ccccc1Nc1c2c(nc3ccccc13)CCC2,2.2,+,2.0,31.6,i,1.4
CCc1ccc(/C=C/c2c([N+](=O)[O-])c(=O)n(C)c(=O)n2C)cc1,-0.1,i,4.2,-3.8,i,1.4
NC1=NC(=Nc2cccc(S(N)(=O)=O)c2)c2ccccc21,-1.5,i,3.3,-6.4,nt,nt
Cc1cccc(NC(=O)c2cc(NC(=O)c3ccco3)ccc2Cl)n1,-0.2,i,1.0,-0.5,i,0.2
COc1ccccc1C(=O)NCCC(=O)N1CC(=O)Nc2ccccc21,-3.2,+,0.2,1.0,i,0.3
C#CCOCCOCCOCCNc1nc(N2CCN(C(=O)[C@H](CCCCN)n3cc(C(N)CC(C)C)nn3)CC2)nc(N2CCN(C(=O)[C@H](CCC(=O)O)n3cc(C(N)[C@H](C)CC)nn3)CC2)n1 (some centres undefined),3.7,i,5.7,3.7,nt,nt
CCN(CC(=O)Nc1ccccc1OC)CC(=O)Nc1ccccc1-c1ccccc1,1.6,i,-2.3,0.1,nt,nt
CN1CCN(c2ccc(-c3cc(NC=O)c4ncc(-c5ccc(F)cc5)n4c3)cc2)CC1,15.2,+,2.5,8.4,i,0.3
O=S(=O)(NC1CCN(Cc2ccccc2)CC1)c1cccc2cccnc12,-1.9,i,-2.1,-2.8,i,0.0
NC(=O)C1CCN(c2nc(-c3cccnc3)cs2)CC1,4.3,i,-2.9,5.0,nt,nt
O=S(=O)(c1ccc2c(c1)OCCO2)N1CCC(c2nc3ccc(Cl)cc3[nH]2)CC1,5.0,i,1.7,16.6,i,0.0
Nc1nnc(CCOc2ccccc2Cl)s1,1.1,i,1.1,-2.1,i,0.3
CC(C(=O)Nc1ccc(Cl)cc1)N1C(=O)NC2(CCCC2)C1=O (centres undefined),3.2,i,-3.2,1.2,nt,nt
CC(C)CN(C(=O)COC(=O)C12CC3CC(CC(C3)C1)C2)c1c(N)n(Cc2ccccc2)c(=O)[nH]c1=O,3.4,+,0.0,-5.3,i,9.5*
O=C(NC1CCCCC1)c1cccc2c1C(=O)c1ccc(N3CCC(Cc4ccccc4)CC3)cc1S2(=O)=O,-93.6,+,43.8,-4.7,i,1.2
Cc1ccc(S(=O)(=O)N2[C@@H](c3ccc4c(c3)OCO4)C(C(=O)O)=C[C@H]2CC2CCCC2)cc1,0.0,+,3.1,1.5,i,0.0
CN(Cc1ccccc1)C(=O)COC(=O)c1cc2ccccc2oc1=O,-2.3,i,1.3,-0.4,nt,nt
Cc1nc(C)c(-c2nnc(-c3ccccc3Cl)o2)cc1C(=O)NN,-3.1,i,1.5,-0.9,nt,nt
CC(C)(C)CCN1CCC(CN2CCNC(=O)C2=O)CC1,1.3,i,-7.8,-1.1,nt,nt
Cc1cc(/C=C2\SC(=Nc3ccc(F)cc3)NC2=O)c(C)n1-c1ccc(S(N)(=O)=O)cc1,10.4,i,24.4,3.6,i,8.0*
SMILES,HNF4A DNA FP,Myeloid diff MLP,CSN inh,Granule exo inh,Myeloid diff CP1,GFP autofluor
O=C(CN1C(=O)c2ccc([N+](=O)[O-])cc2C1=O)NCC1CCCO1 (centres undefined),-0.7,i,-1.0,1.3,nt,nt
Cc1c(C(=O)C(C)C)n(C)c2ccccc12,0.0,i,-1.0,-4.5,i,0.5
CCCCn1c(/N=C/c2ccc3c(c2)OCO3)nc2ccccc21,-5.1,i,-0.1,-3.4,nt,nt
O=C(COC(=O)c1ccc(Cl)cc1O)NCCN1C(=O)CSC1=O,-1.1,i,-5.9,2.5,nt,nt
CC(Oc1ccc(Br)cc1)C(=O)Nc1nc(-c2ccccn2)cs1 (centres undefined),1.9,+,2.5,7.0,i,0.0
Cc1ccc(C(CC(=O)O)NC(=O)CCNC(=O)c2ccco2)cc1 (centres undefined),-3.3,i,-2.1,6.7,nt,nt
COc1ccc(-c2cc(C(=O)N3CCN(c4ccccc4OC)CC3)no2)cc1OC,-0.8,i,0.9,-2.2,i,1.1
Oc1ccc(/C(Cc2ccc3ccccc3n2)=N\Nc2ccccc2)c(O)c1,9.6,nt,6.6,6.2,nt,nt
O=C(Nc1cccc(C(=O)O)c1)/C(=C\c1ccccc1Cl)NC(=O)c1ccco1,0.9,i,4.1,0.8,nt,nt
COc1ccc(C2SCCN2S(=O)(=O)c2ccc(NC(C)=O)cc2)cc1 (centres undefined),-3.2,+,0.1,0.3,i,0.0
O=C1N[C@H](Cc2ccccc2)COC(=O)[C@H](Cc2ccc(F)cc2)CC/C=C/C[C@@H]1CC(=O)N(CCO)Cc1ccccc1,3.5,i,5.3,0.9,nt,nt
CCN(CC)C(=O)CSc1nnc(SC(C)C(=O)NC2CC2)s1 (centres undefined),-2.7,i,-3.4,5.3,i,0.0
Cc1ccccc1N1C(=O)C(Cc2ccc(F)cc2)S/C1=C(\C#N)C(N)=O (centres undefined),3.2,i,3.3,-3.4,i,4.9
Cc1cc(C(=O)CSc2nc(N)cc(=O)[nH]2)c(C)n1CC1CCCO1 (centres undefined),1.8,i,-2.7,-0.3,nt,nt
Cc1ccc(/C=N/N2CCN(c3ccccn3)CC2)cc1,-1.0,i,4.1,-0.5,nt,nt
C=CC[C@@H](CC(=O)N(CCO)Cc1ccccc1)C(=O)N[C@@H](COC(=O)[C@@H](CC=C)Cc1ccc(F)cc1)Cc1c[nH]c2ccccc12,4.9,i,-2.6,15.8,nt,nt
COc1cc2c(cc1OC)C(c1cc3ccccc3oc1=O)=NC(C)(C)C2,4.2,i,-2.9,12.4,i,0.3
CSCCC(NC(=O)c1ccc(Cl)cc1Cl)C(=O)N(C)Cc1nc2ccccc2c(=O)[nH]1 (centres undefined),-2.6,i,-0.1,7.6,nt,nt
COc1ccc(C(CNC(=O)COc2ccccc2C#N)N2CCOCC2)cc1 (centres undefined),-0.7,+,2.3,2.5,i,0.0
Cc1ccc(CN2C(=O)C(F)(F)Oc3ccccc32)cc1,-3.9,i,0.3,-0.5,nt,nt
CN(C(=O)CCN1C(=O)S/C(=C\c2ccccc2)C1=O)C1CCS(=O)(=O)C1 (centres undefined),0.5,i,4.8,-1.0,nt,nt
CCOC(=O)C1(Cc2cccc(Cl)c2)CCCN(C(=O)c2ccc(COC)s2)C1 (centres undefined),1.6,i,1.1,-2.4,nt,nt
CCOC(=O)c1ccc(NC(=O)c2nc[nH]c2C(=O)N(C)CCO)cc1,4.8,+,-3.6,-1.1,i,0.0
Cc1ccc(S(=O)(=O)N2CCN(C(=O)c3ccc4ccccc4n3)CC2)c(C)c1,1.5,i,2.8,-3.7,nt,nt
